In ChEMBL document CHEMBL4680108, “Ancistrolikokine E, a 5,8'-Coupled Naphthylisoquinoline Alkaloid, Eliminates the Tolerance of Cancer Cells to Nutrition Starvation by Inhibition of the Akt/mTOR/Autophagy Signaling Pathway” (2018):
The source made the active and inactive calls. The calls are words filed in the database; no cut-off is given here.

What was measured:
PANC-1 [1] = assay: Inhibition of Akt/mTOR signaling pathway in human PANC-1 cells cultured in nutrient-deprived medium assessed as decrease in phosphorylated mTOR level at S2448 residue measured after 6 hrs by Western blot analysis; assay type: cell-based; conditions: dose 2.5-40 µM
Method in brief: (§1)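 Western blot of PANC-1 cells exposed to compound at different concentrations for 6 h in NDM or DMEM. Probed for total and phosphorylated Akt and mTOR and for GβL. Band levels compared with untreated control cells in NDM.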

PANC-1 [2] = assay: Inhibition of colony formation in human PANC-1 cells at 2.5 uM cultured in nutrient rich DMEM medium measured after 24 hrs by crystal violet staining based assay relative to control; assay type: functional
Method in brief: (§2)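 PANC-1 cells (5 × 10^2/well) attached in DMEM for 24 h, then exposed to 0, 2.5, 5 or 10 μM in DMEM for 24 h (triplicate). Washed, grown in fresh compound-free DMEM for 12 days, fixed in 4% formaldehyde and stained with crystal violet for 10 min. Colony area measured as a percentage of well area.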

PANC-1 [3] = assay: Inhibition of autophagy in human PANC-1 cells cultured in nutrient-deprived medium assessed as inhibition of LC3-2 expression at 40 uM after 6 hrs in presence of chloroquine by Western blot analysis relative to control; assay type: functional, cell-based
PANC-1 [4] = assay: Inhibition of Akt/mTOR signaling pathway in human PANC-1 cells cultured in nutrient-deprived medium assessed as decrease in total Akt level at 40 uM measured after 6 hrs by Western blot analysis relative to control; assay type: cell-based; method in brief: as §1
PANC-1 [5] = assay: Inhibition of autophagy in human PANC-1 cells cultured in nutrient-deprived medium assessed as inhibition of LC3-2 expression at 40 uM after 6 hrs in presence of chloroquine by Western blot analysis; assay type: functional, cell-based
PANC-1 [6] = assay: Anticancer activity against human PANC-1 cells assessed as induction of morphological changes at 10 uM measured after 7 hrs by digital cell imaging analysis; assay type: functional, cell-based
Method in brief: (§3)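 PANC-1 cells (3 × 10^6) in 35 mm dishes in nutrient-deprived medium (NDM), treated with 10 μM; kept in a stage-top incubator at 37 °C, 5% CO2. Phase-contrast images taken every 10 min for 24 h (145 frames, 20× objective). Untreated cells in NDM served as control.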

PANC-1 [7] = assay: Induction of necrosis in human PANC-1 cells cultured in nutrient-deprived medium assessed as round cell morphology at 5 uM measured after 24 hrs by ethidium bromide/acridine orange staining based phase contrast microscopy; assay type: functional
Method in brief: (§4)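 PANC-1 cells (2 × 10^5/well) attached in DMEM for 24 h, washed twice with PBS, then treated in NDM (1.25, 2.5, 5 μM; control in NDM alone) for 24 h. Stained with ethidium bromide/acridine orange and imaged in phase-contrast and red/green fluorescence modes (20× objective).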

PANC-1 [8] = assay: Inhibition of Akt/mTOR signaling pathway in human PANC-1 cells cultured in nutrient-deprived medium assessed as decrease in GbetaL level measured after 6 hrs by Western blot analysis; assay type: cell-based; conditions: dose 2.5-40 µM; method in brief: as §1
PANC-1 [9] = assay: Induction of apoptosis in human PANC-1 cells assessed as inhibition of Bcl-2 after 6 hrs by Western blot analysis; assay type: functional, cell-based; conditions: dose 2.5-40 µM
Method in brief: (§5)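 PANC-1 cells in NDM or DMEM exposed to compound at different concentrations for 6 h, then immunoblotted for Bcl-2, Bcl-xL and caspase-3.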

PANC-1 [10] = assay: Induction of necrosis in human PANC-1 cells cultured in nutrient-deprived medium assessed as leakage of cellular contents in to the medium at 5 uM measured after 24 hrs by ethidium bromide/acridine orange staining based phase contrast microscopy; assay type: functional, cell-based; method in brief: as §4
PANC-1 [11] = assay: Anticancer activity against human PANC-1 cells assessed as inhibition of cell motility at 10 uM measured within 90 mins by digital cell imaging analysis; assay type: functional, cell-based; conditions: time min <=90; method in brief: as §3
PANC-1 [12] = assay: Induction of necrosis in human PANC-1 cells cultured in nutrient-deprived medium assessed as membrane blebbing at 5 uM measured after 24 hrs by ethidium bromide/acridine orange staining based phase contrast microscopy; assay type: functional, cell-based; method in brief: as §4
PANC-1 [13] = assay: Induction of apoptosis in human PANC-1 cells cultured in nutrient-deprived medium assessed as inhibition of Bcl-xl measured after 6 hrs by Western blot analysis; assay type: functional, cell-based; conditions: dose 2.5-40 µM; method in brief: as §5
PANC-1 [14] = assay: Inhibition of Akt/mTOR signaling pathway in human PANC-1 cells cultured in nutrient-deprived medium assessed as decrease in phosphorylated Akt level at S473 residue measured after 6 hrs by Western blot analysis; assay type: cell-based; conditions: dose 2.5-40 µM; method in brief: as §1
PANC-1 [15] = assay: Inhibition of Akt/mTOR signaling pathway in human PANC-1 cells cultured in nutrient-deprived medium assessed as decrease in phosphorylated Akt level at S473 residue at 20 uM measured after 6 hrs by Western blot analysis relative to control; assay type: cell-based; method in brief: as §1
PANC-1 [16] = assay: Anticancer activity against human PANC-1 cells assessed as cell death at 10 uM measured within 20 hrs by digital cell imaging analysis relative to control; assay type: functional
Method in brief: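 PANC-1 cells (3 × 10^6) in 35 mm dishes were exposed to 10 μM compound in nutrient-deprived medium in a stage-top incubator at 37 °C, 5% CO2. Phase-contrast images were taken every 10 min for 24 h (145 frames, 20× objective). Untreated cells in NDM served as control.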

PANC-1 [17] = assay: Inhibition of colony formation in human PANC-1 cells cultured in nutrient rich DMEM medium measured after 24 hrs by crystal violet staining based assay; assay type: functional, cell-based; conditions: dose 2.5-10 µM; method in brief: as §2
PANC-1 [18] = assay: Inhibition of Akt/mTOR signaling pathway in human PANC-1 cells cultured in nutrient-deprived medium assessed as decrease in total Akt level at 20 uM measured after 6 hrs by Western blot analysis relative to control; assay type: cell-based; method in brief: as §1
PANC-1 [19] = assay: Induction of apoptotic cell death in human PANC-1 cells cultured in nutrient-deprived medium assessed as intact nuclei at 5 uM measured after 24 hrs by Hoechst 33342 staining based phase-contrast digital microscopy; assay type: functional
Method in brief: (§6)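 Cells (2 × 10^5) plated in 35 mm dishes, left 24 h to attach, washed twice with PBS, then given 5 μM in NDM for 24 h. Hoechst 33342 added directly to the medium for 5 min. Imaged in phase-contrast and fluorescence modes (20× objective).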

PANC-1 [20] = assay: Inhibition of autophagy in human PANC-1 cells cultured in nutrient-deprived medium after 6 hrs by MDC-staining based fluorescence microscopy analysis; assay type: functional, cell-based; conditions: dose 40.0 µM
Method in brief: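 PANC-1 cells under nutrient starvation given monodansylcadaverine with or without compound for 6 h. Autolysosome fluorescence viewed in fluorescence and phase-contrast modes.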

PANC-1 [21] = assay: Induction of apoptotic cell death in human PANC-1 cells cultured in nutrient-deprived medium assessed as formation of apoptotic bodies at 5 uM measured after 24 hrs by Hoechst 33342 staining based phase-contrast digital microscopy; assay type: functional; method in brief: as §6
PANC-1 [22] = assay: Anticancer activity against human PANC-1 cells assessed as cell death at 10 uM measured after 13 hrs by digital cell imaging analysis; assay type: functional, cell-based; method in brief: as §3
PANC-1 [23] = assay: Inhibition of autophagy in human PANC-1 cells cultured in nutrient-deprived medium assessed as inhibition of LC3-1 expression at 40 uM after 6 hrs in presence of chloroquine by Western blot analysis; assay type: functional, cell-based

COc1cc(OC)c(-c2ccc(O)c3c(OC)cc(C)cc23)c2c1C(C)=N[C@H](C)C2
inhibition (PANC-1 [1]): Dose-dependent effect
inhibition at 2.5 µM (PANC-1 [2]): ≤ 90%
inhibition (PANC-1 [3]): Active
inhibition (PANC-1 [4]): 86%
inhibition (PANC-1 [5]): Active
Activity (PANC-1 [6]): Active
Activity (PANC-1 [7]): Active
inhibition (PANC-1 [8]): Dose-dependent effect
inhibition (PANC-1 [9]): Active
Activity (PANC-1 [10]): Active
inhibition (PANC-1 [11]): Active
Activity (PANC-1 [12]): Active
inhibition (PANC-1 [13]): Active
inhibition (PANC-1 [14]): Dose-dependent effect
inhibition (PANC-1 [15]): 65%
Activity (PANC-1 [16]): 100%
inhibition (PANC-1 [17]): Dose-dependent effect
inhibition (PANC-1 [18]): 48%
Activity (PANC-1 [19]): Active
inhibition (PANC-1 [20]): Active
Activity (PANC-1 [21]): inactive
Activity (PANC-1 [22]): Active
inhibition (PANC-1 [23]): Active
